According to ChEMBL document CHEMBL4680093 (J Med Chem, 2016):
Activity calls are given as the source filed them. No cut-off for these calls is given here.

What was measured:
[1] = Metabolic stability in mouse liver microsomes assessed as compound remaining after 30 mins; format: ADME, Microsome; details: read-out: Stabilty
[2] = In-vivo inhibition of 11beta-HSD1 activity in C57BL/6 mouse liver assessed as reduction in cortisone to-cortisol conversion at 10 mg/kg, po measured after 2 hrs by ELISA; format: functional; details: C57BL/6, Liver
[3] = In-vivo inhibition of 11beta-HSD1 activity in C57BL/6 mouse epididymal fat assessed as reduction in cortisone to-cortisol conversion at 10 mg/kg, po measured after 2 hrs by ELISA; format: functional; details: C57BL/6, Epididymal fat pad
Procedure, shortened: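 Male C57BL/6 mice dosed orally once at 3, 10 or 30 mg/kg in sterile water containing 0.5% methylcellulose and 1% Tween80, then sacrificed at 2 or 6 h. Liver and epididymal fat pads incubated ex vivo in culture medium containing cortisone. Cortisol formed was measured by ELISA and reported as % inhibition versus vehicle.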

Cytochrome P450 1A2 = target: T1, Cytochrome P450 1A2 (Homo sapiens, UniProt P05177); experiment: Inhibition of CYP1A2 in pooled human liver microsomes using phenacetin as substrate in presence of NADPH incubated for 10 mins by LC-MS/MS analysis
T1 sequence (P05177 whole entry): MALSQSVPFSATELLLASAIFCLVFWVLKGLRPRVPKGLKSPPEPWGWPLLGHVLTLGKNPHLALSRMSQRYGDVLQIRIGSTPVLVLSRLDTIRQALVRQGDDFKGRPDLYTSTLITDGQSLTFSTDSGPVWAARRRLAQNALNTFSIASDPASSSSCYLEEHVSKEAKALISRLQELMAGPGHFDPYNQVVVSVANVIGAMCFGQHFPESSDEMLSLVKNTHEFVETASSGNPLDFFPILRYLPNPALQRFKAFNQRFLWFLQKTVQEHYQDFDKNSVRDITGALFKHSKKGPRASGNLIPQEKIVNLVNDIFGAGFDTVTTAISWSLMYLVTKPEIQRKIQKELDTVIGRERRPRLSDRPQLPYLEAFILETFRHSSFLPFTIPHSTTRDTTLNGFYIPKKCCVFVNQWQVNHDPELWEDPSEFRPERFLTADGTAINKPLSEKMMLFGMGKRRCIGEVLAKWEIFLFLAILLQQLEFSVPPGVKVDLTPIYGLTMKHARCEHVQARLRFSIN

Cytochrome P450 2C9 = Cytochrome P450 2C9 (Homo sapiens, UniProt P11712); experiment: Inhibition of CYP2C9 in pooled human liver microsomes using diclofenac as substrate in presence of NADPH incubated for 10 mins by LC-MS/MS analysis
Cytochrome P450 2C19 = Cytochrome P450 2C19 (Homo sapiens, UniProt P33261); experiment: Inhibition of CYP2C19 in pooled human liver microsomes using mephenytoin as substrate in presence of NADPH incubated for 10 mins by LC-MS/MS analysis
Cytochrome P450 2D6 = Cytochrome P450 2D6 (Homo sapiens, UniProt P10635); experiment: Inhibition of CYP2D6 in pooled human liver microsomes using dextromethorphan as substrate in presence of NADPH incubated for 10 mins by LC-MS/MS analysis
Cytochrome P450 3A4 = Cytochrome P450 3A4 (Homo sapiens, UniProt P08684); experiment: Inhibition of CYP3A4 in pooled human liver microsomes using midazolam as substrate in presence of NADPH incubated for 10 mins by LC-MS/MS analysis
[4] = target: T2, Nuclear receptor subfamily 1 group I member 2 (Homo sapiens, UniProt O75469); experiment: Activation of PXR (unknown origin) at 10 uM relative to rifampicin; format: ADME
T2 sequence (O75469 whole entry): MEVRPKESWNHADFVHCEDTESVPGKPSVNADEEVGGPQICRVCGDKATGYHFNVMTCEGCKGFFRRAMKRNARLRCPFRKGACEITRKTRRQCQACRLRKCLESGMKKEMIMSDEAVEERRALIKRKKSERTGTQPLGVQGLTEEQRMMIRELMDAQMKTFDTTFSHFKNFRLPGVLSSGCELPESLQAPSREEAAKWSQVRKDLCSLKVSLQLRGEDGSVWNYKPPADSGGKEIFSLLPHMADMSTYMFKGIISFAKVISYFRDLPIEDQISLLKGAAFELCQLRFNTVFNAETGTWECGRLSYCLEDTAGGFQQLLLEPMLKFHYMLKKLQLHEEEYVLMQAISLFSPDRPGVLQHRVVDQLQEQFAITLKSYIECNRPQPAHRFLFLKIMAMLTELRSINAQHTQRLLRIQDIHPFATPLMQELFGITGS

[5] = target: 11-beta-hydroxysteroid dehydrogenase 1 (Homo sapiens, UniProt P28845); experiment: Inhibition of human 11beta-HSD1 expressed in HEK293 cells using cortisone by ELISA
[6] = Reduction in HbA1c level in C57BL/6-Lep^ob (ob/ob) mouse at 300 mg/kg, po dosed once daily for 25 days relative to control; format: functional; set-up: scale not given: the % may be the effect or the level left; details: time 25 day
Procedure, shortened: (§1)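 Eight-week-old male ob/ob mice were dosed orally once daily for 25 days with vehicle (sterile water, 0.5% methylcellulose, 1% Tween80), test compound 20 mg/kg, metformin 300 mg/kg, or the combination. Baseline postprandial glucose and HbA1c were checked from tail-vein blood. Changes in HbA1c and non-fasting blood glucose were expressed relative to the vehicle group.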

Mus musculus [7] = experiment: Reduction in nonfasting blood glucose level in C57BL/6-Lep^ob (ob/ob) mouse at 300 mg/kg, po dosed once daily for 25 days relative to control; format: functional, organism-based; details: time 25.0 day; procedure, shortened: as §1
Mus musculus [8] = experiment: Improvement in lipid profile in C57BL/6-Lep^ob (ob/ob) mouse assessed as LDL cholesterol level at 300 mg/kg, po dosed once daily for 25 days (reference value: 30.3 +/- 0.8 mg/dl); format: functional; details: time 25 day
Mus musculus [9] = experiment: Improvement in lipid profile in C57BL/6-Lep^ob (ob/ob) mouse assessed as total cholesterol level at 300 mg/kg, po dosed once daily for 25 days (reference value: 286.6 +/- 6.3 mg/dl); format: functional; details: time 25 day
Mus musculus [10] = experiment: Improvement in lipid profile in C57BL/6-Lep^ob (ob/ob) mouse assessed as triglyceride level at 300 mg/kg, po dosed once daily for 25 days (reference value: 90.9 +/- 5.5 mg/dl); format: functional; details: time 25 day
[11] = Reduction in HbA1c in patient with type 2 diabetes exhibiting inadequate glycemic control with metformin alone dosed for 12 weeks during phase 2 trial; format: functional, Homo sapiens; set-up: scale not given: the % may be the effect or the level left
[12] = Reduction in fasting plasma glucose in patient with type 2 diabetes exhibiting inadequate glycemic control with metformin alone dosed for 12 weeks during phase 2 trial; format: functional, Homo sapiens
[13] = Reduction in HOMA-IR in patient with type 2 diabetes exhibiting inadequate glycemic control with metformin alone dosed for 12 weeks during phase 2 trial; format: functional, Homo sapiens; set-up: scale not given: the % may be the effect or the level left

Sequence of Cytochrome P450 2C9 (P11712 whole entry): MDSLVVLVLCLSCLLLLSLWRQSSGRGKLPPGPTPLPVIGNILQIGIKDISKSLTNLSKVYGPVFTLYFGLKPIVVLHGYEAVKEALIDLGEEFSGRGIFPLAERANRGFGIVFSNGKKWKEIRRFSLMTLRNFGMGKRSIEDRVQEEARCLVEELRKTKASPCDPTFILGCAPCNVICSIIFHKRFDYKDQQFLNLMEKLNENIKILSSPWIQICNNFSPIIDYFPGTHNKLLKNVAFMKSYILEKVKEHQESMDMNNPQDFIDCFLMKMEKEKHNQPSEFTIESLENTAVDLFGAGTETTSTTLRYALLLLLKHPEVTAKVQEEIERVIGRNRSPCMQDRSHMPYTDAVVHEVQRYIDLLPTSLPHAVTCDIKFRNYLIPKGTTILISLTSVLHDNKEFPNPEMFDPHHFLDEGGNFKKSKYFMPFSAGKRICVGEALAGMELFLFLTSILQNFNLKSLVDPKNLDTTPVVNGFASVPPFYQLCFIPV
Sequence of Cytochrome P450 3A4 (P08684 whole entry): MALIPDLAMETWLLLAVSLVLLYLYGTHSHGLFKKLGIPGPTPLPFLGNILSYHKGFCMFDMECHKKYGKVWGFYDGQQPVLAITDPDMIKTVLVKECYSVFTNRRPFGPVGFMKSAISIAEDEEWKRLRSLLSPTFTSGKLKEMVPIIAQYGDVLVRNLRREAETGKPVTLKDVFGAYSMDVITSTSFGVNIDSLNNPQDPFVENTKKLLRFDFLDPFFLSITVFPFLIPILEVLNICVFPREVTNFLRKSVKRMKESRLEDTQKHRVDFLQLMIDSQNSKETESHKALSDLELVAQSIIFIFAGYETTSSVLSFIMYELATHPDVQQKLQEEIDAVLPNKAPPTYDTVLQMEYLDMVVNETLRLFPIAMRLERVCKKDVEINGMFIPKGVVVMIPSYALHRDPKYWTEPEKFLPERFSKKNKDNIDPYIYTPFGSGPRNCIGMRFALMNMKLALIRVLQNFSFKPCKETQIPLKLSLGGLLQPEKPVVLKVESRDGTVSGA
Sequence of Cytochrome P450 2C19 (P33261 whole entry): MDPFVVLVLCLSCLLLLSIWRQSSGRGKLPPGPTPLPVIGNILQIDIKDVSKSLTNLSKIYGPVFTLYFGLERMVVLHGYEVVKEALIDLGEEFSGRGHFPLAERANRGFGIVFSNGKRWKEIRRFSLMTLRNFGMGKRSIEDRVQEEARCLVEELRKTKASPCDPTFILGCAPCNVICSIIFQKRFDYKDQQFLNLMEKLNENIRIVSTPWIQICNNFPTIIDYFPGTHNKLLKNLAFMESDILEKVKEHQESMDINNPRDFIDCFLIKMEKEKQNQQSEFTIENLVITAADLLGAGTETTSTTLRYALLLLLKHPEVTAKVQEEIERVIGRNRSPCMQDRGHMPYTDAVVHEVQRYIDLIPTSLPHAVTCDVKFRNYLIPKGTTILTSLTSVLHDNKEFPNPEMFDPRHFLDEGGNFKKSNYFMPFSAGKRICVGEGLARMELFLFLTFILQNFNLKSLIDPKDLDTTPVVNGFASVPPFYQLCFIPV
Sequence of Cytochrome P450 2D6 (P10635 whole entry): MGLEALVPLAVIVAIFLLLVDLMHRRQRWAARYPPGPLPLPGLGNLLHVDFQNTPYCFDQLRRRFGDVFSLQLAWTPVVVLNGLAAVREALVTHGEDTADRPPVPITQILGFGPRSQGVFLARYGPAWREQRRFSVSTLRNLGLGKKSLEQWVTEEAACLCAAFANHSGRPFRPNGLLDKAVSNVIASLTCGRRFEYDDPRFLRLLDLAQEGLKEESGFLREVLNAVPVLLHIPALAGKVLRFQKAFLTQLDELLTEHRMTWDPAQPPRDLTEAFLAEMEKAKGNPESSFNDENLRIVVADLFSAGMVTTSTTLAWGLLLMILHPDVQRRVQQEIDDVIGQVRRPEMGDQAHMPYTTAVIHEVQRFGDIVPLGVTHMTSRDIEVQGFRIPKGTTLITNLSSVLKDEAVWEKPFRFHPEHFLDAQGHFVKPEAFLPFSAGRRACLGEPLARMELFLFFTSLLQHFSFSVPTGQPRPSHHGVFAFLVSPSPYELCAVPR
Sequence of 11-beta-hydroxysteroid dehydrogenase 1 (P28845 whole entry): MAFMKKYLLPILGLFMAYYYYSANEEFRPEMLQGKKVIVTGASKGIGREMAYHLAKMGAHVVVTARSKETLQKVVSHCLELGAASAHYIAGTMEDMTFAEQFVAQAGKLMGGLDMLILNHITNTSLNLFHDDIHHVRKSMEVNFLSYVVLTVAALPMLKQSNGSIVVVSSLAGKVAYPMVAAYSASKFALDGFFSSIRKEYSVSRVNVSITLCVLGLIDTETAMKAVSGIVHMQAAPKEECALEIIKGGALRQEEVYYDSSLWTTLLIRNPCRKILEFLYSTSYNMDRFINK

Row | SMILES | remaining at 0.5 h [1] [%] | inhibition in vivo at 10 mg/kg [2] [%] | inhibition in vivo at 10 mg/kg [3] [%] | other results
1 | CNC(=O)c1ccc(N2CCN(c3cccc(C(=O)NC4C5CC6CC4CC(O)(C6)C5)n3)[C@H](C)C2)cc1 (stereo partly specified) | 61 | 0 | 34 | –
2 | C[C@@H]1CN(c2ccc(C(C)(C)O)cc2)CCN1c1nccc(C(=O)NC2C3CC4CC2CC(O)(C4)C3)n1 (stereo partly specified) | 99 | 32 | 46 | –
3 | C[C@@H]1CN(c2ccc(S(C)(=O)=O)cc2)CCN1c1nccc(C(=O)NC2C3CC4CC2CC(O)(C4)C3)n1 (stereo partly specified) | 92 | 48 | 81 | IC50 (Cytochrome P450 1A2): > 10 µM; IC50 (Cytochrome P450 2C9): > 10 µM; IC50 (Cytochrome P450 2C19): > 10 µM; IC50 (Cytochrome P450 2D6): > 10 µM; IC50 (Cytochrome P450 3A4): > 10 µM
4 | C[C@@H]1CN(c2ccc(C#N)cc2)CCN1c1nccc(C(=O)NC2C3CC4CC2CC(O)(C4)C3)n1 (stereo partly specified) | 86 | 6 | 12 | –
5 | C[C@@H]1CN(c2ccc(Cl)cc2)CCN1c1nccc(C(=O)NC2C3CC4CC2CC(O)(C4)C3)n1 (stereo partly specified) | 78 | – | – | –
6 | C[C@@H]1CN(c2c(F)cc(S(C)(=O)=O)cc2F)CCN1c1nccc(C(=O)NC2C3CC4CC2CC(O)(C4)C3)n1 (stereo partly specified) | 95 | – | – | –
7 | CNC(=O)c1ccc(N2CCN(c3cccc(C(=O)NC4C5CC6CC4CC(O)(C6)C5)n3)[C@H](C)C2)cn1 (stereo partly specified) | 66 | 52 | 85 | IC50 (Cytochrome P450 1A2): > 10 µM; IC50 (Cytochrome P450 2C9): > 10 µM; IC50 (Cytochrome P450 2C19): 0.7 µM; IC50 (Cytochrome P450 2D6): > 10 µM; IC50 (Cytochrome P450 3A4): > 10 µM
8 | C[C@@H]1CN(c2ccc(F)cc2)CCN1c1nccc(C(=O)NC2C3CC4CC2CC(O)(C4)C3)n1 (stereo partly specified) | 82 | – | – | –
9 | C[C@@H]1CN(c2ccc(S(N)(=O)=O)cc2)CCN1c1cccc(C(=O)NC2C3CC4CC2CC(O)(C4)C3)n1 (stereo partly specified) | 65 | 0 | 11 | –
10 | CCS(=O)(=O)c1ccc(N2CCN(c3nccc(C(=O)NC4C5CC6CC4CC(O)(C6)C5)n3)[C@H](C)C2)c(F)c1 (stereo partly specified) | 91 | 79 | 82 | –
11 | C[C@@H]1CN(c2ccc(S(C)(=O)=O)cc2)CCN1c1cccc(C(=O)NC2C3CC4CC2CC(O)(C4)C3)n1 (stereo partly specified) | 97 | 70 | 86 | IC50 (Cytochrome P450 1A2): > 10 µM; IC50 (Cytochrome P450 2C9): > 10 µM; IC50 (Cytochrome P450 2C19): 3.7 µM; IC50 (Cytochrome P450 2D6): > 10 µM; IC50 (Cytochrome P450 3A4): 0.97 µM; Activity [4]: 32.7%; IC50 [5]: 3.1 nM
12 | C[C@@H]1CN(c2ccc(C(N)=O)cc2)CCN1c1cccc(C(=O)NC2C3CC4CC2CC(O)(C4)C3)n1 (stereo partly specified) | 57 | 0 | 26 | –
13 | CN(C)C(=N)NC(=N)N [METFORMIN] | – | – | – | Activity [6]: 0.7%; Activity (Mus musculus [7]): inactive; Activity (Mus musculus [8]): 23.9 mg/dL; Activity (Mus musculus [9]): 252.6 mg/dL; Activity (Mus musculus [10]): 99.9 mg/dL
14 | CNS(=O)(=O)c1ccc(N2CCN(c3cccc(C(=O)NC4C5CC6CC4CC(O)(C6)C5)n3)[C@H](C)C2)cc1 (stereo partly specified) | 83 | 12 | 33 | –
15 | C[C@@H]1CN(c2ccc(C(=O)O)cc2)CCN1c1cccc(C(=O)NC2C3CC4CC2CC(O)(C4)C3)n1 (stereo partly specified) | 71 | – | – | –
16 | O=C(NC1CCCCC1)[C@H]1CCCN(S(=O)(=O)c2cccc(Cl)c2)C1 | – | – | – | Activity [11]: 0.6%; Activity [12]: 24 mg/dL; Activity [13]: 24%
17 | C[C@@H]1CN(c2ccc(S(C)(=O)=O)cc2Cl)CCN1c1nccc(C(=O)NC2C3CC4CC2CC(O)(C4)C3)n1 (stereo partly specified) | 96 | 77 | 82 | –
18 | C[C@@H]1CN(c2ccc(C(F)(F)F)cc2)CCN1c1nccc(C(=O)NC2C3CC4CC2CC(O)(C4)C3)n1 (stereo partly specified) | 90 | – | – | –
19 | Cc1cc(S(C)(=O)=O)ccc1N1CCN(c2nccc(C(=O)NC3C4CC5CC3CC(O)(C5)C4)n2)[C@H](C)C1 (stereo partly specified) | 90 | 64 | 77 | –
20 | C[C@@H]1CN(c2ccc(C(C)(C)O)cc2F)CCN1c1nccc(C(=O)NC2C3CC4CC2CC(O)(C4)C3)n1 (stereo partly specified) | 98 | 43 | 74 | –
21 | C[C@@H]1CN(c2cc(F)c(S(C)(=O)=O)cc2F)CCN1c1nccc(C(=O)NC2C3CC4CC2CC(O)(C4)C3)n1 (stereo partly specified) | 92 | 80 | 85 | –
22 | C[C@@H]1CN(c2ccc(C(N)=O)nc2)CCN1c1cccc(C(=O)NC2C3CC4CC2CC(O)(C4)C3)n1 (stereo partly specified) | 23 | – | – | –
23 | C[C@@H]1CN(c2ccc(C(C)(C)O)nc2)CCN1c1cccc(C(=O)NC2C3CC4CC2CC(O)(C4)C3)n1 (stereo partly specified) | 76 | 63 | 87 | –
